{"data": "Results pooled from the literature", "cell line": "HepG2", "effect on": "cell growth or viability", "note": "Compare with care: the assays were run in different laboratories."}
{"Structure (SMILES)": "Cc1cc(Nc2ccc(C(=O)N/N=C/c3ccc[nH]3)cc2)c2cccc(O)c2n1", "assay": "MTT", "setting": "20 µM", "inhibition [%]": 43.9}
{"Structure (SMILES)": "Cc1cc(=O)oc2ccc(-c3cc(-c4cccc(Cl)c4)nc(N)n3)c(O)c12", "assay": "MTT", "setting": "8 µg/mL, 72 h", "inhibition [%]": 0}
{"Structure (SMILES)": "O=C(CN1C(=O)/C(=C/c2ccc(Cl)cc2)SC1=S)Nc1ccccc1", "assay": "MTT", "setting": "10 µM", "inhibition [%]": 21.2}
{"Structure (SMILES)": "Cc1cc(=O)oc2ccc(-c3cc(-c4cccs4)nc(N)n3)c(O)c12", "assay": "MTT", "setting": "32 µg/mL, 72 h", "inhibition [%]": 14}
{"Structure (SMILES)": "O=C(CN1C(=O)/C(=C/c2cccc(F)c2)SC1=S)Nc1ccccc1", "assay": "MTT", "setting": "10 µM", "inhibition [%]": 7.27}
{"Structure (SMILES)": "Cc1cc(Nc2ccc(C(=O)N/N=C/c3ccnc(Cl)c3)cc2)c2cccc(O)c2n1", "assay": "MTT", "setting": "20 µM", "inhibition [%]": 42.4}
{"Structure (SMILES)": "O=C(CN1C(=O)/C(=C/c2cccs2)SC1=S)Nc1ccccc1", "assay": "MTT", "setting": "10 µM", "inhibition [%]": 11.8}
{"Structure (SMILES)": "CCOC(=O)c1c(C)ncn1CC(c1cn(C)c2ccc([N+](=O)[O-])cc12)c1cn(C)c2ccc([N+](=O)[O-])cc12", "assay": "MTS", "setting": "20 µM, 24 h", "inhibition [%]": 10.2}
{"Structure (SMILES)": "O=C(CN1C(=O)/C(=C/c2ccc(Cl)cc2Cl)SC1=S)Nc1ccccc1", "assay": "MTT", "setting": "10 µM", "inhibition [%]": 8.03}
{"Structure (SMILES)": "Cc1cc(=O)oc2ccc(-c3cc(-c4ccc(Br)cc4)nc(N)n3)c(O)c12", "assay": "MTT", "setting": "2 µg/mL, 72 h", "inhibition [%]": 0}
{"Structure (SMILES)": "COc1ccc(/C=N/NC(=O)c2ccc(Nc3cc(C)nc4c(O)cccc34)cc2)cc1O", "assay": "MTT", "setting": "20 µM", "inhibition [%]": 34.6}
{"Structure (SMILES)": "CCCCCCCCCCCCCCCCOP(=O)([O-])OCC[N+](C)(C)C", "assay": "MTS", "setting": "20 µM, 24 h", "inhibition [%]": 37.9}
{"Structure (SMILES)": "Cc1cc(Nc2ccc(C(=O)N/N=C/c3cccc(Oc4ccccc4)c3)cc2)c2cccc(O)c2n1", "assay": "MTT", "setting": "20 µM", "inhibition [%]": 51.7}
{"Structure (SMILES)": "O=C(CN1C(=O)/C(=C/c2ccc(C(F)(F)F)cc2)SC1=S)Nc1ccccc1", "assay": "MTT", "setting": "10 µM", "inhibition [%]": 11.2}
{"Structure (SMILES)": "Cc1cccc(/C=N/NC(=O)c2ccc(Nc3cc(C)nc4c(O)cccc34)cc2)n1", "assay": "MTT", "setting": "20 µM", "inhibition [%]": 45.4}
{"Structure (SMILES)": "CCOc1ccc(/C=C2\\SC(=S)N(CC(=O)Nc3ccccc3)C2=O)cc1", "assay": "MTT", "setting": "10 µM", "inhibition [%]": 34.3}
{"Structure (SMILES)": "Cc1ccc(-c2cc(-c3ccc4oc(=O)cc(C)c4c3O)nc(N)n2)cc1", "assay": "MTT", "setting": "2 µg/mL, 72 h", "inhibition [%]": 0}
{"Structure (SMILES)": "Cc1cc(Nc2ccc(C(=O)N/N=C/C3CCCCC3)cc2)c2cccc(O)c2n1", "assay": "MTT", "setting": "20 µM", "inhibition [%]": 45.4}
